Results collected from several papers.
Compare with care: the assays were run in different laboratories.
Target: Serine/threonine-protein kinase WNK2 (WNK2, Homo sapiens, UniProt Q9Y3S1)

Structure (SMILES) | read-out | method | concentration | remaining binding
C[C@@H](c1cccc(C#N)c1)n1cc(Cl)cc(C(N)=O)c1=N | cell-free assay | competition with immobilised ligand | 1 µM | 67%
O=C(c1ccc(Nc2ncc(Cl)c(-c3cc4ccccc4s3)n2)cc1)N1CCC(N2CCCC2)CC1 | binding | competition with immobilised ligand | 1 µM | 83%
C[C@H]1CCN(c2nccc(-c3cnn4ncccc34)n2)C1 | binding | – | 1 µM | 98%
CC(C)(O)c1cncc(-c2nc3ccc(F)cc3n2C2CC2)c1 | cell-free assay | competition with immobilised ligand | 1 µM | 100%
COc1ncc2cc3ccccc3nc2c1C#N | cell-free assay | competition with immobilised ligand | 5 µM | 100%
N[C@H]1CCN(c2nccc(-c3cnn4ncccc34)n2)C1 | binding | – | 1 µM | 100%
Cc1c(NC(=O)c2cc(C(N)=O)nc3cc(F)ccc23)c(C(F)(F)F)nn1Cc1ccc(C(C)(C)C)cc1 | cell-free assay | competition with immobilised ligand | 1 µM | 100%
O=C(Nc1c[nH]nc1C(=O)NC1CCNCC1)c1cc(F)cc(F)c1 | binding | competition with immobilised ligand | 1 µM | 100%
COc1cnc(Nc2cccc(S(N)(=O)=O)c2)nc1N1CCN(c2ccccc2)C(=O)C1 | binding | competition with immobilised ligand | 1 µM | 100%
COc1ccnn2ncc(-c3ccnc(N(C)C)n3)c12 | binding | – | 1 µM | 100%
Cc1c[nH]c2nccc(Oc3c(F)cc(Nc4cc(Cl)nc(N)n4)cc3F)c12 | cell-free assay | competition with immobilised ligand | 0.1 µM | 96%
O=C(c1ccc(Nc2nccc(-c3cc4ccccc4s3)n2)cc1)N1CCC(N2CCCC2)CC1 | binding | competition with immobilised ligand | 1 µM | 87%
CN(C)c1nccc(-c2cnn3ncccc23)n1 | binding | – | 1 µM | 37%
CNC(=O)Nc1ccc2c(c1)CC[C@@]21OC(=O)N(CC(=O)N(Cc2ccc(F)cc2)[C@@H](C)C(F)(F)F)C1=O | cell-free assay | competition with immobilised ligand | 1 µM | 100%
C[C@@H](c1ccc(-n2cnc3c(N)ncnc32)cc1)N1CCc2nn(C)c(Cc3ccccc3)c2C1=O | binding | competition with immobilised ligand | 0.1 µM | 65%
CNCc1ccccc1-c1csc([C@H](C)Nc2nc(C)nc3cc(OC)c(OC)cc23)c1 | cell-free assay | competition with immobilised ligand | 1 µM | 99%
CN(C)c1ncc(F)c(-c2cnn3ncccc23)n1 | binding | – | 1 µM | 82%
COc1cnc(Nc2cccc(S(N)(=O)=O)c2)nc1N1CCN(c2ccccc2)CC1 | binding | competition with immobilised ligand | 1 µM | 35%
CN(C)c1nccc(-c2cnc3ncccn23)n1 | binding | – | 1 µM | 94%
O=C(NCCCN1CCOCC1)c1ccc(Nc2ncc(Cl)c(-c3ccc(Cl)s3)n2)cc1 | binding | competition with immobilised ligand | 1 µM | 92%
